Among the data in the array DNA melting data of Ke et al. (doi:10.1101/2024.01.08.574731) are folding enthalpy and Tm values, retold here.

Series [1] is described as follows: folding enthalpy; higher = less favourable; fluorescence melt of hairpins on a sequencing array, two-state fit. The note with it: sodium 0.088 M. The method, boiled down: (§1)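 Cy3 signals were normalised both to pre-quench Cy3 and to control constructs. They came from library hairpins carrying annealed Cy3 and quencher oligos on a sequenced MiSeq flow cell, imaged in 50 mM Na-HEPES pH 8.0, 25 mM NaCl, in 2.5 °C steps up to 60 °C. Bootstrapped two-state fits gave melting temperature and folding enthalpy, and four replicates were combined by inverse variance. Fitted temperatures were then raised by 9.35 °C to match UV melts.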

Series [2] is described as follows: melting temperature; fluorescence melt of hairpins on a sequencing array, two-state fit, raised by 9.35 °C to match UV melts. The note with it: sodium 0.088 M. The procedure, abridged:
as §1

On to GTTAATCGAAAGATAAAC (((.(((....))).))), for which, in series [1], the folding enthalpy was -86.7 kJ/mol. In series [2], the Tm was 31.6 °C.
For GGTGCCGGAAACGGTGCC ((..(((....)))..)), in that order: -174 kJ/mol and 56.6 °C.
In the case of GCGTGGCGAAAGCAATGC ((.(.((....)).).)), the folding enthalpy in series [1] is -82.1 kJ/mol. Further, the Tm in series [2] was found to be 52.8 °C.
As for GGTGTTGCGAAAGCAACC (((..(((....)))))), the folding enthalpy in series [1] is -34.3 kJ/mol. In addition, the Tm in series [2] was 49.5 °C.
For GCCTTCGAAAGAAGCGGC ((((((....)))..))), in that order: -75.9 kJ/mol and 47.2 °C.
For GGCAGCGAAAGCTCCGCC ((((((....)))..))), in that order: -80.4 kJ/mol and 56 °C.
Take CGTCAACGGAAACGTACG (((..(((....)))))): the folding enthalpy in series [1] was -47.8 kJ/mol. In addition, the Tm in series [2] was determined as 35.6 °C.
The like results for GATCGTCATTACGATC ((((((....)))))) were, in that order, -161 kJ/mol and 54.8 °C.
The like results for GATCTCACACGAGATC ((((((....)))))) were, in that order, -174 kJ/mol and 52.4 °C.
The like results for GGCCTCCGAAAGGAAGCC (((.(((....))).))) were, in that order, -171 kJ/mol and 55.5 °C.
GCGAAAGGAAACTTTCGC (((((((....))))))): the folding enthalpy in series [1] is -185 kJ/mol. Further, in series [2], the Tm is 64.6 °C.
Turning to GCTCAGCGAAAGCCGAGC ((((.((....)).)))), in series [1], the folding enthalpy was -118 kJ/mol. Further, the Tm in series [2] turned out to be 63.5 °C.
For GCTACGCGAAAGCTTCGC ((.(.((....)).).)), in that order: -43.2 kJ/mol and 37.6 °C.
The like results for GATGGACGAAAGTCATC (((.(((....)))))) were, in that order, -75 kJ/mol and 45.7 °C.
In the case of GCACATGAAAATGTGC ((((((....)))))), the folding enthalpy in series [1] is -166 kJ/mol. In series [2], the Tm came out at 62.4 °C.
The like results for CTCAGGAAACTGAG (((((....))))) were, in that order, -94.8 kJ/mol and 46.3 °C.
For GATCCAACGATGGATC ((((((....)))))), in that order: -142 kJ/mol and 48.1 °C.
For GGTATGACGAAAGTCACC (((..(((....)))))), in that order: -49.2 kJ/mol and 33.6 °C.
GGCGCTACGAAAGTAGCC (((..(((....)))))): in series [1], the folding enthalpy was -39.5 kJ/mol. Further, in series [2], the Tm amounted to 49.4 °C.
For GTGAGAGGAAACTCCCAC (((.(((....))).))), in that order: -103 kJ/mol and 36.6 °C.
The like results for GGCTATGGAAACATAACC ((.((((....)))).)) were, in that order, -108 kJ/mol and 34.4 °C.
For GACACACGAAAGTGCGTC (((.(((....))).))), in that order: -189 kJ/mol and 54.5 °C.
In the case of GATCCATGAATGGATC ((((((....)))))), the folding enthalpy in series [1] was -189 kJ/mol. Moreover, the Tm in series [2] was 53.3 °C.
On to GATCCCGCCCGGGATC ((((((....)))))), for which the folding enthalpy in series [1] was -137 kJ/mol. Moreover, the Tm in series [2] was 67.1 °C.
The like results for GTTGTCCGAAAGGAAAC (((.(((....)))))) were, in that order, -85.2 kJ/mol and 37.8 °C.
For GTGTACGGAAACGTACAC (((((((....))))))), in that order: -141 kJ/mol and 67.2 °C.
Take GAGGATGGAAACGTCCTC (((((.(....).))))): the folding enthalpy in series [1] was -146 kJ/mol. In addition, the Tm in series [2] is 49.6 °C.
The like results for CGCAGGAAACTGCG (((((....))))) were, in that order, -108 kJ/mol and 60.3 °C.
With GCTAGAACGAAAGTTAGC (((..(((....)))))), the folding enthalpy in series [1] was -111 kJ/mol. Also, in series [2], the Tm was 38.3 °C.
As to GCACACGAAAGTGACTGC ((((((....)))..))), the folding enthalpy in series [1] is -74.8 kJ/mol. The Tm in series [2] was 37.6 °C.
Regarding GCAGTGCGAAAGCATGGC ((..(((....)))..)), the folding enthalpy in series [1] is -80.2 kJ/mol. In series [2], the Tm came out at 54 °C.
In the case of GCCGGACCGAAAGGTGGC (((..(((....)))))), the folding enthalpy in series [1] is -113 kJ/mol. For the same sequence, in series [2], the Tm came out at 53.4 °C.
The like results for GGAGTCGGAAACGGTTCC (((..((....))..))) were, in that order, -113 kJ/mol and 34.6 °C.
As for GCACGTGGAAACGTGTGC ((((..(....)..)))), in series [1], the folding enthalpy is -104 kJ/mol. Moreover, in series [2], the Tm was 58.5 °C.
For GTCACGGGAAACTGTGAC (((((.(....).))))), in that order: -168 kJ/mol and 54.6 °C.
The like results for GGCTTAACGAAAGTTGCC (((..(((....)))))) were, in that order, -91.3 kJ/mol and 45.5 °C.
The like results for CGCGGGAAAGCCCGCG ((((((....)))))) were, in that order, -155 kJ/mol and 68.1 °C.
As to GTACGGGGAAACCTGTAC ((((.((....)).)))), the folding enthalpy in series [1] is -150 kJ/mol. Besides, the Tm in series [2] is 49.7 °C.
With GTGCGTGGAAACACACAC (((.(((....))).))), the folding enthalpy in series [1] is -159 kJ/mol. For the same sequence, the Tm in series [2] worked out at 48.6 °C.
The like results for GTCCCCGAAAGGGAGAC ((((((....))).))) were, in that order, -126 kJ/mol and 53.7 °C.
The like results for GTGAGACGAAAGTCCCAC (((.(((....))).))) were, in that order, -114 kJ/mol and 50.4 °C.
For GATCAAAAATTGATC ((((((...)))))), in that order: -124 kJ/mol and 37 °C.
For the sequence GCCGTTACGAAAGTAGGC (((..(((....)))))), in series [1], the folding enthalpy is -139 kJ/mol. Also, in series [2], the Tm worked out at 54.8 °C.
Regarding GATATCGAAAGATATC ((((((....)))))), the folding enthalpy in series [1] was -172 kJ/mol. Moreover, in series [2], the Tm was 53.6 °C.
Take GGATTCCGAAAGGACTCC (((.(((....))).))): in series [1], the folding enthalpy was -162 kJ/mol. The Tm in series [2] was 47 °C.
The like results for GATCGTTAAACGATC ((((((...)))))) were, in that order, -145 kJ/mol and 53.2 °C.
For GTTGTTTCGAAAGAAAAC (((..(((....)))))), in that order: -138 kJ/mol and 41.8 °C.
For GAAACCGAAAGGTGGTTC ((((((....)))..))), in that order: -49.2 kJ/mol and 32.3 °C.
GAGTAACGAAAGTTCCTC (((.(((....))).))): in series [1], the folding enthalpy is -82.7 kJ/mol. For the same sequence, in series [2], the Tm came to 38 °C.
The like results for GAGCAACGAAAGTTACTC (((.(((....))).))) were, in that order, -110 kJ/mol and 42.9 °C.
Regarding GTCGTTCGAAAGAATGAC (((.(((....))).))), in series [1], the folding enthalpy is -176 kJ/mol. Also, the Tm in series [2] is 54.9 °C.
For GCGATAACGAAAGTTCGC (((..(((....)))))), in that order: -118 kJ/mol and 51.1 °C.
The like results for GTCCACCGAAAGGTCGAC (((.(((....))).))) were, in that order, -114 kJ/mol and 44 °C.
For GCATGGCGAAAGCTGTGC (((..((....))..))), in that order: -132 kJ/mol and 59.9 °C.
With GATCGCAGTCGCGATC ((((((....)))))), in series [1], the folding enthalpy is -145 kJ/mol. Moreover, in series [2], the Tm turned out to be 68.5 °C.
For GTAATAGGAAACTATTAC (((((((....))))))), in that order: -156 kJ/mol and 45.5 °C.
The like results for TCGCAGAAATGCGA (((((....))))) were, in that order, -71.8 kJ/mol and 54.4 °C.
For GCCGCAGGAAACCACGGC ((((..(....)..)))), in that order: -85.3 kJ/mol and 42.1 °C.
Take GCTGGGCGAAAGCGCTGC ((.(.((....)).).)): the folding enthalpy in series [1] was -133 kJ/mol. For the same sequence, the Tm in series [2] turned out to be 60 °C.
Consider GAGAGCGAAAGCTTGCTC ((((((....)))..))), for which the folding enthalpy in series [1] is -43.7 kJ/mol. For the same sequence, in series [2], the Tm was found to be 35.5 °C.
On to GATCGACAGTCGATC ((((((...)))))), for which the folding enthalpy in series [1] is -169 kJ/mol. Moreover, in series [2], the Tm came to 49.8 °C.
For GCTTGGCGAAAGCTAAGC ((((.((....)).)))), in that order: -125 kJ/mol and 64.7 °C.
The like results for GCGATGGGAAACCGTTGC ((.(.((....)).).)) were, in that order, -120 kJ/mol and 42.7 °C.
For GCTGGTGGAAACACTAGC (((.(((....))).))), in that order: -171 kJ/mol and 51.3 °C.
As to GGCAGCGAAAGCTATGCC ((((((....)))..))), the folding enthalpy in series [1] is -120 kJ/mol. For the same sequence, the Tm in series [2] turned out to be 55.3 °C.
For GCCTTTGGAAACAAAAGC ((.((((....)))).)), in that order: -51 kJ/mol and 29.3 °C.
Consider GATCACTACGGTGATC ((((((....)))))), for which, in series [1], the folding enthalpy was -159 kJ/mol. Further, the Tm in series [2] stood at 58.7 °C.
For GAACGACGAAAGTCTTC (((.(((....)))))), in series [1], the folding enthalpy is -64.1 kJ/mol. In addition, the Tm in series [2] is 34.8 °C.
Turning to GCTGACGAAAGTCGAGC ((((((....))).))), the folding enthalpy in series [1] is -158 kJ/mol. Moreover, the Tm in series [2] came to 54.6 °C.
The like results for GTGGACGGAAACGCCCAC ((((.((....)).)))) were, in that order, -235 kJ/mol and 53.2 °C.
For GATCCTAACTAGGATC ((((((....)))))), in that order: -152 kJ/mol and 53.3 °C.
For the sequence GATCAATACATTGATC ((((((....)))))), the folding enthalpy in series [1] is -156 kJ/mol. The Tm in series [2] is 49.2 °C.
The like results for GATCGAAACTCGATC ((((((...)))))) were, in that order, -127 kJ/mol and 50.2 °C.
As for GTCTATTCGAAAGAAGAC (((..(((....)))))), the folding enthalpy in series [1] is -35.5 kJ/mol. In series [2], the Tm is 23.8 °C.
